Test system: MS2 coat protein
Test: apparent Kd, MS2 coat protein; higher = weaker binding; RNA-MaP array; FMN 200 µM where present
Summary of the method: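 Green signal was scaled to red-channel RNA signal and control-cluster median Fmax, and the apparent Kd was taken as the median of filtered per-cluster binding-curve fits. The binding series used SNAP-549-labelled MS2 coat protein from 0.7 or 1.5 nM, doubling to 3 µM, on designs transcribed by stalled E. coli RNA polymerase on Illumina sequencing-chip clusters. Each series ran without and then with constant ligand in 100 mM Tris-HCl pH 7.5, 80 mM KCl, 4 mM MgCl2, BSA, DTT, yeast tRNA and Tween-20.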

[1] = designed as: ON switch for flavin mononucleotide, no ligand
[2] = ligand present: flavin mononucleotide, designed as: ON switch for flavin mononucleotide
[3] = designed as: OFF switch for flavin mononucleotide, no ligand
[4] = ligand present: flavin mononucleotide, designed as: OFF switch for flavin mononucleotide

| Sequence | apparent Kd [1] [nM] | apparent Kd [2] [nM] | apparent Kd [3] [nM] | apparent Kd [4] [nM] |
| --- | --- | --- | --- | --- |
| AGGUAACAUGAGGAUCACCCAUGUAAGGUGAACGUAGGAUAUCGAGGAGGUAGGGUAGGCCGAGAAGGACGAGGAG | 293 | 179 | – | – |
| AGGUGUCCUGAGAAAUUUCUCGACAUGAGGAUCACCCAUGUAGAGGAUAUCGACGCUGUGCGGUUCGAGAAGGCUACACGAAUU | – | – | 12.7 | 94.3 |
| AGUAAGAUGCAGAAGGUGUCAGCGAGAGCUGCGACAUGAGGAUCACCCAUGUGUCGGUGACGACACAAGGAUAUGCAUCUUACA | 407 | 227 | – | – |
| AGUACCAUGUAGAAGGGAUAUCUGAUUCAGAUAUCAGGAUAUACAUGAGGAUCACCCAUGUAAAUGUACUCCACGAAAGUGGAA | – | – | 22.1 | 63.8 |
| AGUAUGAGAGGAUAUACGAAUAAACAUGGAAACAUGAUGGGACAUGAGGAUCACCCAUGUAGAAGGCUCGUACA | – | – | 118 | 358 |
| AGUCAGAGCAGAGGAUAUAUACAUGAGGAUCACCCAUGUGACUGACUAUGCUAGAAAUAGUAUGUAUAGAAGGCUGCUCUGACA | – | – | 188 | 466 |
| AGUCAUACAGGAUAUACAUGAGGAUCACCCAUGUAUAUCCUACAUGGGUGAUCCUCAUGUAGAAGGGUAUGACA | – | – | 13.5 | 11.6 |
| AGUCCUGAUGUUAGGAUAUGCAACUAGCCAUUGUAGCAGAAGGAACAUGAGGAUCACCCAUGUACAAAGACCCA | – | – | 30.1 | 55.4 |
| AGUCGGAGCAGAGGAUAUACAUGAGGAUCACCCAUGUAAAUGGAAGAAGACUGGAAACAGUCAAUGUAGAAGGCUGCUCCGACA | – | – | 121 | 625 |
| AGUCGGAGCAGAGGAUAUACAUGAGGAUCACCCAUGUAAUAAAGUGAAGCCUGGUAACAGGCAAUGUAGAAGGCUGCUCCGACA | – | – | 11.3 | 77.7 |
| AGUCGGAGCAGAGGAUAUACAUGAGGAUCACCCAUGUAAUAGGAUGAAGCCUGGAAACAGGCAAUGUAGAAGGCUGCUCCGACA | – | – | 60.1 | 589 |
| AGUCGGAGCAGAGGAUAUUACAUGAGGAUCACCCAUGUAUAAAGAUCAAGCUGGAAACAGCAAUGUAAGAAGGCUGCUCCGACA | – | – | 57.4 | 321 |
| AGUCGGAGCAGAGGAUAUUACAUGAGGAUCACCCAUGUAUUAAAUGGAAGCUGGAAACAGCAAUGUAAGAAGGCUGCUCCGACA | – | – | 62.4 | 284 |
| AGUCGGCAUGAGAAGGGUUACAUGAGGAUCACCCAUGUGAUCAAAUCGUUAACAGGAUAUCAGGCGUCGGGCUUUGCCCGGAGG | – | – | 16.4 | 106 |
| AGUGACGACACAGGAUAUGCUGGACUUUGUCCAGCAGAAGGGUGUUAACAUGAGGAUCACCCAUGUAUCGUCACCAAAUUUAAU | 628 | 34.1 | – | – |
| AGUGCCUCGAGAGGAUAUACAUGAGGAUCACCCAUGUAAGUAGAGGUGGAAACACCUCUACAAAUGUAGAAGGCUCGAGGCACA | – | – | 18 | 52.2 |
| AGUGCGUAUGUGAGGAUAUGCUGGUCCUUGGAUCAGCAGAAGGCACAUGAGGAUCACCCAUGUGGUGUCGUACA | – | – | 342 | 24.9 |
| AGUGUCAUCGAGAAGGCCUCAACAUGAGGAUCACCCAUGUUGCAAAAUGGGAGGAUAUCGAAAAAACAGCUACGUUUCGUAGCA | 22.6 | 5.17 | – | – |
| AGUGUCAUCGAGAAGGCCUCAUGACAUGAGGAUCACCCAUGUUAGCAUGGGAGGAUAUCGAUGAUACAGCUACGUUUCGUAGCA | 170 | 51.4 | – | – |
| AGUGUCAUUUAGAAGGCCUCAUGACAUGAGGAUCACCCAUGUUAUCAUGGGAGGAUAUGGAUGAUAUAGUUAUGUUUCGUAGUA | 307 | 112 | – | – |
| AGUUAAUAUCGAGGAUAUCCUCAGAAACAUGAGGAUCACCCAUGUAGAAUGGGAGAAGGCGAUAUUAACAGCAUGUUACAUGCA | 182 | 27.9 | – | – |
| AGUUAAUAUCGAGGAUAUCCUCAUCUACAUGAGGAUCACCCAUGUAAACAUGGAGAAGGCGAUAUUAACAGCAUGUUACAUGCA | 259 | 14.9 | – | – |
| AGUUAAUAUCGAGGAUAUGUCUAGACACAUGAGGAUCACCCAUGUAUGUGUAUAGAAGGCAAAAUUAACAGCAUGUUACAUGCA | 30.6 | 24.9 | – | – |
